According to ChEMBL document CHEMBL4706772, “Structure-Based Design of A-1293102, a Potent and Selective BCL-X Inhibitor” (ACS Med Chem Lett, 2021):

Assays:
Bcl-2-like protein 1 [1] = target: T1, Bcl-2-like protein 1 (Homo sapiens, UniProt Q07817); assay: Binding affinity to N-terminal GST-tagged BCL-XL (unknown origin) assessed as dissociation rate constant by SPR analysis
RS4-11 = assay: Cytotoxicity against human RS4-11 cells assessed as reduction in cell viability measured after 48 hrs by celltiter-glo assay; type: functional, cell-based; conditions: RS4-11, 48 h
Bcl-2-like protein 1 [2] = target: T1, Bcl-2-like protein 1; assay: Inhibition of F-Bak binding to GST-tagged BCL-XL (unknown origin) measured after 1 hr by TR-FRET assay
MOLT-4 [3] = assay: Cytotoxicity against human MOLT-4 cells assessed as reduction in cell viability measured after 48 hrs by celltiter-glo assay; type: functional, cell-based; conditions: MOLT-4, 48 h
Bcl-2-like protein 1 [4] = target: T1, Bcl-2-like protein 1; assay: Binding affinity to N-terminal GST-tagged BCL-XL (unknown origin) assessed as equilibrium dissociation constant by SPR analysis
Homo sapiens = organism: Homo sapiens; assay: Selectivity ratio of Ki for inhibition of F-Bak binding to GST-tagged BCL2 (unknown origin) to Ki for inhibition of F-Bak binding to GST-tagged BCL-XL (unknown origin)
Bcl-2-like protein 1 [5] = target: T1, Bcl-2-like protein 1; assay: Binding affinity to N-terminal GST-tagged BCL-XL (unknown origin) assessed as residence half-life by SPR analysis
Bcl-2-like protein 1 [6] = target: T1, Bcl-2-like protein 1; assay: Binding affinity to N-terminal GST-tagged BCL-XL (unknown origin) assessed as association rate constant by SPR analysis
[7] = target: Induced myeloid leukemia cell differentiation protein Mcl-1 (Homo sapiens, UniProt Q07820); assay: Inhibition of F-Bak binding to GST-tagged MCL1 (unknown origin) measured after 1 hr by TR-FRET assay
Chain of Induced myeloid leukemia cell differentiation protein Mcl-1 (Q07820 whole entry): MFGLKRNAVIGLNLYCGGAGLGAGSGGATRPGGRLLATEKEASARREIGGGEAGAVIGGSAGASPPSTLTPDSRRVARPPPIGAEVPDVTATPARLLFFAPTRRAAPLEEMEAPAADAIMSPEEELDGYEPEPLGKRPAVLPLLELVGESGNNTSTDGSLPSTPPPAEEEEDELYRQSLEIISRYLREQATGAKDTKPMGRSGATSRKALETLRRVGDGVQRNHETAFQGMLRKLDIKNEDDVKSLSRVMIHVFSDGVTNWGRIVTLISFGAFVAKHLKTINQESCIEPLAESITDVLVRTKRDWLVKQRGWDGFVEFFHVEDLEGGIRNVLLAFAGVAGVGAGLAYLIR

MOLT-4 [8] = assay: Induction of apoptosis in human MOLT-4 cells assessed as externalization of phosphatidylserine measured after 24 hrs by annexin-V staining based flow cytometry; type: functional, cell-based
How it was run: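 Phosphatidylserine exposure in MOLT-4 cells was scored by annexin V binding after 24 h exposure to increasing inhibitor concentrations. Results are expressed as percent annexin V-positive cells.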

MOLT-4 [9] = assay: Induction of mitochondrial membrane depolarization in human MOLT-4 cells measured after 24 hrs; type: functional, cell-based
[10] = target: Apoptosis regulator Bcl-2 (Homo sapiens, UniProt P10415); assay: Inhibition of F-Bak binding to GST-tagged BCL2 (unknown origin) measured after 1 hr by TR-FRET assay
Chain of Apoptosis regulator Bcl-2 (P10415 whole entry): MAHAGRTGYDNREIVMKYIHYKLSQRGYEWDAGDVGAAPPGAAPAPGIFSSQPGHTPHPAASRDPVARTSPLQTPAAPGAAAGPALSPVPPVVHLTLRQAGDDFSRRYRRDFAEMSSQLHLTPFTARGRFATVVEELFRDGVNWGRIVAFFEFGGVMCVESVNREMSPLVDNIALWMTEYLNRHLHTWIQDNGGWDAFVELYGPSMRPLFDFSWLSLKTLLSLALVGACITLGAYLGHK

MOLT-4 [11] = assay: Induction of apoptosis in human MOLT-4 cells assessed as activation of caspase-3/7 measured after 24 hrs by caspase-3/7 fluorescence assay; type: functional, cell-based
How it was run: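 MOLT-4 cells incubated 24 h with a rising concentration series of inhibitor. Read-out was caspase-3 and caspase-7 activation, reported as percentage of caspase-3/-7-positive cells.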

T1 sequence (Q07817 whole entry): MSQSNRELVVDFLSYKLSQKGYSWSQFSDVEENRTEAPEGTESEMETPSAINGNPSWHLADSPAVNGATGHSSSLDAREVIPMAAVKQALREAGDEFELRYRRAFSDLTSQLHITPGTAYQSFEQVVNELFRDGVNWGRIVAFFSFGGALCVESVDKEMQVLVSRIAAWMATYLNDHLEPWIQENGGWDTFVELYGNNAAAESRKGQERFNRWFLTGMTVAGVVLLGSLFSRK

K (Bcl-2-like protein 1 [1]) [s⁻¹] | Ki (Bcl-2-like protein 1 [2]) [nM] | Kd (Bcl-2-like protein 1 [4]) [nM] | Ratio Ki (Homo sapiens) | T1/2 (Bcl-2-like protein 1 [5]) [min] | K (Bcl-2-like protein 1 [6]) | Ki [7] [nM] | Ki [10] [nM] | Structure (SMILES) | EC50 (RS4-11) [nM] | EC50 (MOLT-4 [3]) [nM] | Activity (MOLT-4 [8]) | Activity (MOLT-4 [9]) | Activity (MOLT-4 [11])
0.0109 | 0.14 | 0.5 | > 220 | 1 | 2.18 10^7/M/s | > 1560 | – | CN(C)CC[C@H](CSc1ccccc1)Nc1ccc(S(=O)(=O)NC(=O)c2csc(N3CCc4cccc(C(=O)Nc5nc6ccccc6s5)c4C3)n2)cc1[N+](=O)[O-] | > 5000 | > 5000 | – | – | –
0.000234 | 0.43 | 0.4 | > 220 | 49 | 5.88 10^5/M/s | > 3900 | 193 | O=C(NS(=O)(=O)c1ccc(N[C@H](CCN2CCOCC2)CSc2ccccc2)c(S(=O)(=O)C(F)(F)F)c1)c1csc(N2CCc3cccc(C(=O)Nc4nc5ccccc5s4)c3C2)n1 | > 5000 | 80 | Dose-dependent effect | Dose-dependent effect | Dose-dependent effect
